According to ChEMBL document CHEMBL1144025, “1,3-Dipropyl-8-(1-phenylacetamide-1H-pyrazol-3-yl)-xanthine derivatives as highly potent and selective human A(2B) adenosine receptor antagonists” (Bioorg Med Chem, 2008):
pKi: −log10 of the molar value.

Key:
Assay type in all cases: cell-based
[1] = target: T1, Adenosine receptor A3 (Homo sapiens, UniProt P0DMS8); experiment: Displacement of [3H]MRE3008F20 from human adenosine A3 receptor expressed in CHO cells
T1 sequence (P0DMS8 whole entry): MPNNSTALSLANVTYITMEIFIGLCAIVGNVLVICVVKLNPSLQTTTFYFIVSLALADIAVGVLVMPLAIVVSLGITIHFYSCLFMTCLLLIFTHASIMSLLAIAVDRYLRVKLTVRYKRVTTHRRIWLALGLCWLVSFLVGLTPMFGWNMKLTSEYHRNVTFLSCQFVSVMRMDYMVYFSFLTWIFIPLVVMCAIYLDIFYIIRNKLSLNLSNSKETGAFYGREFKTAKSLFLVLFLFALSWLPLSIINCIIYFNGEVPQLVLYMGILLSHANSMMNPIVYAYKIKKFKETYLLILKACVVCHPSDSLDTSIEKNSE
Procedure, shortened: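 Membranes (50 µg protein/assay) in 50 mM Tris-HCl, 10 mM MgCl2, 1 mM EDTA, pH 7.4, incubated 120 min at 4 °C with [³H]MRE3008F20 and at least 6–8 ligand concentrations. Nonspecific binding defined with 1 µM MRE 3008F20. Glass fiber filtration and counting. Ki via Cheng-Prusoff; n = 3–6.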

[2] = target: Adenosine receptor A2a (Homo sapiens, UniProt P29274); experiment: Displacement of [3H]ZM-241385 from human adenosine A2A receptor expressed in CHO cells
Procedure, shortened: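 Membranes (50 µg protein/assay) in 50 mM Tris-HCl, 10 mM MgCl2, pH 7.4, incubated 60 min at 4 °C with [³H]ZM241385 and at least 6–8 concentrations of compound. Nonspecific binding defined with 1 µM ZM 241385. GF/B filtration and counting. Ki by Cheng-Prusoff; n = 3–6.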

[3] = target: T2, Adenosine receptor A1 (Homo sapiens, UniProt P30542); experiment: Displacement of [3H]DPCPX from human adenosine A1 receptor expressed in CHO cells
T2 sequence (P30542 whole entry): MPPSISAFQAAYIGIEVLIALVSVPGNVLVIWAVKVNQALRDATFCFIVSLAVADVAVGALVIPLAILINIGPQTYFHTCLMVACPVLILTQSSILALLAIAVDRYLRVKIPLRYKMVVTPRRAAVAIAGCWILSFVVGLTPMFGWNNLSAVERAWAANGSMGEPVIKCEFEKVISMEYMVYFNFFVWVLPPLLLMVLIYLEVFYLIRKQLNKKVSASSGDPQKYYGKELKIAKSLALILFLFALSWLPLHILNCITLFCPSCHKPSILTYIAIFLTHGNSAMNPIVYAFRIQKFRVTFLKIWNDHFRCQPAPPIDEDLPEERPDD

[4] = target: T3, Adenosine receptor A2b (Homo sapiens, UniProt P29275); experiment: Displacement of [3H]MRE2029F20 from human adenosine A2B receptor expressed in HEK293 cells
T3 sequence (P29275 whole entry): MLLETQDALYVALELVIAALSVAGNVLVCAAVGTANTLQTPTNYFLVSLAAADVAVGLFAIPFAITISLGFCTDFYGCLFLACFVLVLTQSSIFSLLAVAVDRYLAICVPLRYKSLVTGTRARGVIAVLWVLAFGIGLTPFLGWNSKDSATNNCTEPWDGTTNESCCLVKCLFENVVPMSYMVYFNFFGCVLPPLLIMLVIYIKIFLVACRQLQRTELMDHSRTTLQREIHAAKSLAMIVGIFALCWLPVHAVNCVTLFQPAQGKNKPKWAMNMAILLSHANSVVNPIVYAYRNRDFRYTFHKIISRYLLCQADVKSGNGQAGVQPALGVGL
Procedure, shortened: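 Membranes (50 µg protein/assay) in 50 mM Tris-HCl, 10 mM MgCl2, 1 mM EDTA, pH 7.4, incubated 120 min at 4 °C with [³H]MRE2029F20 and at least 6–8 compound concentrations. Nonspecific binding defined with 1 µM MRE 2029F20. GF/B filtration, scintillation counting. Ki via Cheng-Prusoff; n = 3–6.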

Chain of Adenosine receptor A2a (P29274 whole entry): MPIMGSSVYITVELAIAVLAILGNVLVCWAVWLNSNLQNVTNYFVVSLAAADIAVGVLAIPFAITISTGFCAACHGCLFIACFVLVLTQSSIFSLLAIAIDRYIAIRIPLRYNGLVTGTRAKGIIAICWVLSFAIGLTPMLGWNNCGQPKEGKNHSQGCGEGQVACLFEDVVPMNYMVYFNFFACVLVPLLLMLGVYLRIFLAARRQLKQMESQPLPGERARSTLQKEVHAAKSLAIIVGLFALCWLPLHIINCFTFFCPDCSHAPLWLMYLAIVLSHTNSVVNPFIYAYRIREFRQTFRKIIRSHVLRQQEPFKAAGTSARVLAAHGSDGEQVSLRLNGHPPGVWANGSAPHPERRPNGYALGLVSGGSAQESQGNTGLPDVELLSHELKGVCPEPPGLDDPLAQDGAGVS

pKi [1] | pKi [2] | pKi [3] | pKi [4] | SMILES
< 6.00 |  |  |  | CCCn1c(=O)c2[nH]c(-c3cc(C)n(CC(=O)Nc4cccc(Cl)c4)n3)nc2n(CCC)c1=O
< 6.00 | < 6.00 | < 6.00 |  | CCCn1c(=O)c2[nH]c(-c3cc(C)n(CC(=O)Nc4ccc(Cl)cc4)n3)nc2n(CCC)c1=O
< 6.00 |  |  |  | CCCn1c(=O)c2[nH]c(-c3nn(CC(=O)Nc4ccc(Cl)cc4)c(C)c3Cl)nc2n(CCC)c1=O
< 6.00 |  |  |  | CCCn1c(=O)c2[nH]c(-c3ccn(CC(=O)Nc4ccc(Cl)cc4)n3)nc2n(CCC)c1=O
< 6.00 | < 6.00 | < 6.00 |  | CCCn1c(=O)c2[nH]c(-c3cc(C)n(CC(=O)Nc4ccc(Br)cc4)n3)nc2n(CCC)c1=O
< 6.00 |  |  |  | CCCn1c(=O)c2[nH]c(-c3nn(CC(=O)Nc4ccc(Cl)cc4)c(C)c3Br)nc2n(CCC)c1=O
< 6.00 |  |  |  | CCCn1c(=O)c2[nH]c(-c3cc(C)n(CC(=O)Nc4ccc(I)cc4)n3)nc2n(CCC)c1=O
< 6.00 |  |  |  | CCCn1c(=O)c2[nH]c(-c3cc(C)n(CC(=O)Nc4ccc(C)cc4)n3)nc2n(CCC)c1=O
< 6.00 |  |  |  | CCCn1c(=O)c2[nH]c(-c3cc(C)n(CC(=O)Nc4ccc(F)cc4)n3)nc2n(CCC)c1=O
< 6.00 |  |  |  | CCCn1c(=O)c2[nH]c(-c3cc(C)n(CC(=O)Nc4ccccc4)n3)nc2n(CCC)c1=O
< 6.00 |  |  | < 6.00 | CCCn1c(=O)c2[nH]c(-c3cc(C)n(CC(=O)Nc4ccc(N(C)C)cc4)n3)nc2n(CCC)c1=O
< 6.00 | < 6.00 | < 6.00 |  | CCCn1c(=O)c2[nH]c(-c3cc(OCC(=O)Nc4ccc(OC)c(OC)c4)nn3C)nc2n(CCC)c1=O
< 6.00 |  |  | < 6.00 | CCCn1c(=O)c2[nH]c(-c3cc(CC)n(CC(=O)Nc4ccc(Cl)cc4)n3)nc2n(CCC)c1=O
< 6.00 |  |  |  | CCCn1c(=O)c2[nH]c(-c3cc(C)n(CC(=O)Nc4ccc(OC)c(OC)c4)n3)nc2n(CCC)c1=O
< 6.00 |  |  | < 6.00 | CCCn1c(=O)c2[nH]c(-c3cc(C)n(CC(=O)Nc4cccc5ccccc45)n3)nc2n(CCC)c1=O
< 6.00 |  |  | < 6.00 | CCCn1c(=O)c2[nH]c(-c3nn(CC(=O)Nc4ccc(Cl)cc4)c(C)c3I)nc2n(CCC)c1=O
< 6.00 |  |  |  | CCCn1c(=O)c2[nH]c(-c3cc(C)n(CC(=O)Nc4ccc(Cl)c(Cl)c4)n3)nc2n(CCC)c1=O
< 6.00 |  |  |  | CCCn1c(=O)c2[nH]c(-c3cc(C)n(CC(=O)Nc4ccc(OC)cc4)n3)nc2n(CCC)c1=O
< 6.00 |  |  |  | CCCn1c(=O)c2[nH]c(-c3cc(C)n(CC(=O)Nc4cccc(OC)c4)n3)nc2n(CCC)c1=O
< 6.00 |  |  |  | CCCn1c(=O)c2[nH]c(-c3cc(C)n(CC(=O)Nc4ccc(C)c(C)c4)n3)nc2n(CCC)c1=O
